# Entries after “also recorded” stand apart in the source; their conditions may differ. Read-outs that look alike come from different tables or passages of the source. No end group written: not given here.
# Columns and labels:
# FLAG-TRPV1 (rat) (rat) [1] = molecular target: FLAG-TRPV1 (rat) (rat) (UniProt O35433)
# FLAG-TRPV1 (rat) (rat) [2] = molecular target: FLAG-TRPV1 (rat) (rat) (UniProt O35433); remark: listed apart in the source
# rat TRPV1 [3] = molecular target: T1, rat TRPV1 (Rattus norvegicus, UniProt O35433); test: Whole-cell patch-clamp recording from TRPV1-expressing HEK293 cells; type: cell-based
# T1 sequence (O35433 whole entry): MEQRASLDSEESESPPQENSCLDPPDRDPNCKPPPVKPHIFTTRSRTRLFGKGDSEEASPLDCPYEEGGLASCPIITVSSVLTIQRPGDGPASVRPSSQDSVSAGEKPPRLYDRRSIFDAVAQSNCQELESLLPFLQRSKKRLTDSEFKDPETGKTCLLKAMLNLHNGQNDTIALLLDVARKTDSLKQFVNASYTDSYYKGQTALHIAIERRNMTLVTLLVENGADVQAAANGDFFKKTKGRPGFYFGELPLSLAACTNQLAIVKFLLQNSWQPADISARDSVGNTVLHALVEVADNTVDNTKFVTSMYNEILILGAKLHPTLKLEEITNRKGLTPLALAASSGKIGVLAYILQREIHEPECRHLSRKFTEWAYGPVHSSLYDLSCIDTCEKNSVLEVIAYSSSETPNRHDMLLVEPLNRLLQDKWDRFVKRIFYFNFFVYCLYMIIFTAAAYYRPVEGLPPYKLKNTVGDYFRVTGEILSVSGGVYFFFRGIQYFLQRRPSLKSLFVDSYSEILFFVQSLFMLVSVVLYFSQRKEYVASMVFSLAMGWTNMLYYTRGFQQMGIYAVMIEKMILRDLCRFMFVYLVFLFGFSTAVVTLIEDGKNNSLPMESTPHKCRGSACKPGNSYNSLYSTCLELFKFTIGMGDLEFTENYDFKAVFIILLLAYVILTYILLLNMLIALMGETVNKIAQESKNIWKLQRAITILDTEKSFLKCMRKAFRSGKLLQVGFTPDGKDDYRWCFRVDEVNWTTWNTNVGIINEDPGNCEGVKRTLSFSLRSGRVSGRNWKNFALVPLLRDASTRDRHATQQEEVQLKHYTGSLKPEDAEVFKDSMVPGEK
# [4] = tested on: capsaicin-sensitive trigeminal neurons; test: Whole cell patch clamp recordings from capsaicin-sensitive trigeminal neurons; type: cell-based, mouse; details: capsaicin 1 μM
# TRPV1 = type: cell-based, rat; details: outside-out patches containing a single functional TRPV1 channel; capsaicin 1 μM
# rat TRPV1 (A657P) = test: Whole cell patch clamp, HEK293 cells expressing rat TRPV1; type: cell-based; details: +80 mV
# [5] = tested on: X. laevis frog TRPV1 (xTRPV1); test: Two-electrode voltage clamp, Xenopus oocytes expressing wild type frog TRPV1; type: cell-based; details: +80 mV
# In short: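 Frog TRPV1 coding sequence cloned from trigeminal and dorsal root ganglion RNA. cRNA made by T7 transcription; stage V–VI oocytes injected with 3–50 ng per oocyte and recorded 3-7 days later in normal frog Ringer's buffered with HEPES (pH 7.4) or MES (pH 5.5). Toxins expressed recombinantly in E. coli, His tag removed by TEV protease, concentration set from predicted 280 nm extinction coefficient.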
# rat Kv2.1 F274R = type: cell-based; details: VaTx1 20 μM; n = 3-5 cells per trace
# rat Kv2.1 E277K = type: cell-based; details: VaTx1 20 μM; n = 3-5 cells per trace
# rat Kv2.1 I273Y = type: cell-based; details: VaTx1 20 μM; n = 3-5 cells per trace
# rat TRPV1 [6] = molecular target: T1, rat TRPV1; test: Calcium imaging dose-response in TRPV1-expressing HEK293 cells; type: cell-based; details: ruthenium red 10 μM co-applied
# FLAG-TRPV1 (rat) (rat), sequence (O35433 whole entry): as above
# native DkTx (double-knot toxin), sequence (P0CH43 whole entry): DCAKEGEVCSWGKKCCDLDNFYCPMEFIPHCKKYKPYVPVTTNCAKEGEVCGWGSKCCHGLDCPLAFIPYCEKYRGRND
# recombinant DkTx, sequence (P0CH43 whole entry): as above
compound,measurement,setting,value
native DkTx (double-knot toxin) (from UniProt P0CH43 1-79) (peptide),"EC50 of TRPV1 activation, calcium imaging of TRPV1-expressing HEK293 cells",FLAG-TRPV1 (rat) (rat) [1],230 nM
"K2 (Knot 2, C-terminal ICK peptide of DkTx-HYR)","EC50 of TRPV1 activation, calcium imaging of TRPV1-expressing HEK293 cells",FLAG-TRPV1 (rat) (rat) [2],970 nM
"K1 (Knot 1, N-terminal ICK peptide of DkTx-HYR)","EC50 of TRPV1 activation, calcium imaging of TRPV1-expressing HEK293 cells",FLAG-TRPV1 (rat) (rat) [2],8900 nM
COc1cc(CNC(=O)CCCC/C=C/C(C)C)ccc1O [capsaicin],"τoff, time constant of current decay on washout",rat TRPV1 [3],0.17 min
same,time for evoked currents to return to baseline after washout,[4],≤ 10 s
same,unitary conductance of single channel events,TRPV1,118 pS
same,sensitivity of rat TRPV1 (A657P),"rat TRPV1 (A657P); DkTx 2 μM, VaTx3 2 μM, capsaicin 1 μM",retained sensitivity
same,sensitivity of frog TRPV1 (xTRPV1),[5],responds
"VaTx1: vanillotoxin, ICK peptide from the Trinidad Chevron tarantula (Psalmopoeus cambridgei) that activates TRPV1 and inhibits Kv2.1 (SECRWFMGGCDSTLDCCKHLSCKMGLYYCAWDGTF; ends and bridges not checked; cysteine pairing not given here)",activation of wild type rat TRPV1 currents,"rat TRPV1 [3]; VaTx1 100 μM, whole cell patch clamp, +80 mV",activation
same,VaTx1 activation of TRPV1 (A657P),rat TRPV1 (A657P); VaTx1 100 μM,abolished
same,effect of F274R mutation on VaTx1-mediated inhibition of Kv2.1,rat Kv2.1 F274R,eliminated VaTx1-mediated inhibition
same,effect of E277K mutation on VaTx1-mediated inhibition of Kv2.1,rat Kv2.1 E277K,eliminated VaTx1-mediated inhibition
same,effect of I273Y mutation on VaTx1-mediated inhibition of Kv2.1,rat Kv2.1 I273Y,modest effect; also recorded: no substantial effect
recombinant DkTx (from UniProt P0CH43 1-79) (peptide),"EC50 of TRPV1 activation, calcium imaging of TRPV1-expressing HEK293 cells",FLAG-TRPV1 (rat) (rat) [1],140 nM
N.N.N.N.N.N.N.N.N.N.N.N.N.N.[Cl-].[Cl-].[Cl-].[Cl-].[Cl-].[Cl-].[O-2].[O-2].[Ru+3].[Ru+3].[Ru+4] [ruthenium red],effect on DkTx-evoked calcium increases,rat TRPV1 [6],inhibits toxin-evoked responses

# From publication PMC2905675 (Cell, 2010)
